Most compounds without a hit are left out; they make up all but 3% or so of the library.
Apaf-1 inh: inhibitors of human Apaf-1 apoptosome; reconstituted apoptosome caspase-3 activity, DEVD-Rh110 fluorescence; inhibition, % at 20 µM; hit rate 0.71% among 330,000; AID 489030; active = inhibition of at least 40% at 20 µM;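 note: plate controls were DMSO wells for no effect and DEVD-CHO caspase inhibitor wells for full effect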
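Material: reconstituted apoptosome with Apaf-1, cytochrome c, caspase-9, procaspase-3, dATP. Technique: Rh110 fluorescence intensity. Buffer or medium: pH 7.5 Hepes buffer with CHAPS, BSA, DTT. Times: 30 min plus 50 min, RT.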
UBC13 inh: inhibitors of human UBC13 polyubiquitin chain formation; P61088; TR-FRET; inhibition, % at 20 µM; hit rate 0.47% among 330,000; AID 485273; in the data active = inhibition above about 45%, passing the limit was not always enough
Target sequence (P61088 whole entry, looked up): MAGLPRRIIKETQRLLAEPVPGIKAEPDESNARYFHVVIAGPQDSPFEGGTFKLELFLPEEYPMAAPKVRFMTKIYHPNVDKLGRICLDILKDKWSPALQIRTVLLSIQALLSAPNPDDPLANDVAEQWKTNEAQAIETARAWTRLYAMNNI
MIN6 prolif: MIN6 beta-cell proliferation induction; AID 2380; proliferation, % at 10 µM; hit rate 0.29% among 330,000; MIN6 cells proliferation, ATPlite luminescence, 48 h; cells starved in 0.2% serum; 100% = growth in 10% serum;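 active = compounds whose signal lies at least 3.5 SD above the mean of all wells on their plate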;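 note: 0% = DMSO-treated cells in low-serum medium and 100% = 10% serum control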
MPTP inh: permeability transition pore inhibition; isolated mouse mitochondria, Ca2+ swelling absorbance, 30 min; inhibition, % at 10 µM; hit rate 1.4% among 360,000;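 active = inhibition of 50% or more, scaled per plate between neutral and stimulator controls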;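 note: 0% = DMSO wells given calcium and 100% = 1 mM EGTA wells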
Exocytosis inh: blocks lytic granule exocytosis | inhibition, % at 10 µM | TALL-104 LAMP-1 surface exposure, flow cytometry; cells stimulated with thapsigargin and PMA | hit rate 0.66% among 360,000;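 active = inhibition above about 55%, limit read from the data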
hiPSC survival: hiPSC single-cell survival enhancement. ATPlite luminescence; 100% = ROCK inhibitor wells, 0% = DMSO. survival enhancement, % at 20 µM. hit rate 0.044% among 360,000; in the data active = survival enhancement above about 18%;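 note: cells exposed to compounds for 16 hours before the ATP read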
Rh123 counter: membrane potential counter-screen of mitochondrial pore inhibitors; shares compounds with MPTP inh; hit rate 78% among 5,000; isolated mitochondria, Rhodamine 123 fluorescence; inhibition, % at 10 µM; in the data active = inhibition above about 22%;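 note: 0% = DMSO vehicle and 100% = positive control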
MPTP abs DR: MPTP inhibition, dose response swelling confirmation; shares compounds with MPTP inh; AID 651561; IC50, µM; isolated mitochondria swelling, absorbance; hit rate 58% among 780; in the data active = IC50 below about 20 µM
MPTP counter DR: MPTP inhibitor counter-screen activity, dose response | shares compounds with MPTP inh | isolated mitochondria counterscreen, fluorescence read-out | IC50, µM | hit rate 49% among 780 | AID 651564; in the data active = IC50 below about 80 µM
* hit, by the source's call; i = inactive; / = no result shown.

SMILES	Apaf-1 inh	UBC13 inh	MIN6 prolif	MPTP inh	Exocytosis inh	hiPSC survival	Rh123 counter	others
CC(C)[C@@H](CO)N(C)S(=O)(=O)c1ccccc1Br	8	/	/	0	-2	1	/
Fc1ccc(CNC(=S)Nc2ccc(Cl)cc2)cc1	-1	6	-4	65*	-8	-4	95*
CCOC(=O)NC(=O)CSc1nc(C)cc(C(F)(F)F)c1C#N	1	4	-2	-1	2	-2	/
O=C1[C@H]2[C@@H](c3ccc(C(F)(F)F)cc3)N[C@]3(CCCN(Cc4ccco4)C3=O)[C@H]2C(=O)N1Cc1ccccc1	/	/	/	2	3	-2	/
COc1ccc(N=c2cc(-c3ccc(O)cc3)oc3ccccc23)cc1	2	-40	-6	68*	2	2	73*
Cc1ccc(NC(=O)C2C(c3ccccc3)C2(Cl)Cl)c(C)c1 (stereo not drawn)	18	4	-5	53*	-2	4	62*
O=C(Nc1cc(S(=O)(=O)Nc2ccccc2Cl)ccc1O)c1ccc(F)cc1F	12	-10	-4	59*	-4	-2	68*
CCS(=O)(=O)N1CCN(c2ncnc3sc(C)c(C)c23)CC1	-2	-6	-2	0	1	0	/
COc1ccc(C(=O)Nc2c(O)ccc3ccccc23)cc1	21	-15	-2	18	7	0	/
O=C(NCC(O)c1ccc([N+](=O)[O-])cc1)C(c1ccccc1)c1ccccc1 (stereo not drawn)	17	-8	0	-1	-12	0	/
c1csc(C2Nc3ccccc3-c3nc4ccccc4n32)c1 (stereo not drawn)	11	5	0	52*	-7	-1	75*
O=C(c1cc(C(=O)NCCc2ccccc2)c(=O)n(CCc2ccccc2)c1)c1cc(Cl)ccc1O	10	-6	-5	98*	5	-2	79*
O=C(NC(NC(=S)Nc1ccc(Cl)cc1)C(Cl)(Cl)Cl)c1ccco1 (stereo not drawn)	8	-2	-3	96*	3	4	84*
Cc1ccc2sc(N(CCCN(C)C)C(=O)c3ccc(S(=O)(=O)N4CCc5ccccc5C4)cc3)nc2c1C	33	24	-7	90*	51	0	-5	MPTP abs DR=i;MPTP counter DR=>80
COc1cc(CNCc2c[nH]c3ccccc23)cc(OC)c1	-11	6	-3	60*	4	0	1	MPTP abs DR=6.3*;MPTP counter DR=53*
Cc1ccc(S(=O)(=O)N2CCN(C(=O)COC(=O)c3cccc(Cl)c3)CC2)c(C)c1	28	-9	-4	-1	1	0	/
COc1ccc(NS(=O)(=O)c2cccc(C(=O)NNC(=O)CN3C(=O)NC(C)(C)C3=O)c2)cc1	2	1	-2	-1	-2	0	/
Cc1ccc(OCC(=O)N2N=C(C(F)(F)F)CC2(O)C(C)(C)C)cc1C (stereo not drawn)	23	4	-3	79*	-1	-2	65*
CCCCNC(=O)C1(C)CCN1C(=O)c1ccc2ccccc2n1 (stereo not drawn)	/	/	/	0	4	0	/
CN(CC(=O)Nc1c(Cl)cccc1Cl)C(=O)CNC(=O)c1ccc2ccccc2c1	9	0	-1	0	2	0	/
COc1ccc(Cl)cc1C(=O)NNC(=O)COC(=O)CCN=C1NS(=O)(=O)c2ccccc21	4	3	-4	-4	-6	0	/
C/C=C/c1cccc(-c2nc(C(=O)N3CCCCC3)cc3c2[C@H](CCO)N(C(=O)NC(C)C)C3)c1	/	/	/	1	3	-1	/
CC1=NC(Nc2nc(C)c3ccccc3n2)=NC(C)(C)C1	-3	18	1	50*	3	-2	45*
CC1(C(=O)O)CCCN(C(=O)c2ccc3c(c2)C(C)(C)CCC3(C)C)C1 (stereo not drawn)	/	/	/	0	-8	-1	/
CCc1ccc(OCC(=O)NC(C)C)cc1	-20	2	3	-2	0	0	/
O=C(/C=C/C(Cl)(Cl)Cl)Nc1ccc(Cl)cc1	/	/	/	96*	27	-2	102*
COc1ccccc1CNc1nc(NCc2ccccc2SC)c2sccc2n1	/	/	/	85*	19	-1	84*
